Laboratory results taken from paper PMC5515376 (Nature, 2016).
pEC50, pIC50: −log10 of the molar value. Entries after “also recorded” stand apart in the source; their conditions may differ. Read-outs that look alike come from different tables or passages of the source. Marks after values point to notes of the source that are not given here.

Tests used:
P. falciparum Dd2 [1] = assay: In vitro P. falciparum blood-stage growth inhibition assay; type: cell-based, Plasmodium falciparum
[2] = test system: P. falciparum 3D7 stage IV–V gametocytes; assay: In vitro transmission-blocking assay; type: cell-based, Plasmodium falciparum; details: P. falciparum (3D7), Gametocyte (IV-V)
Method in brief: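 3D7 cultures were treated 3 days with 50 mM N-acetyl-D-glucosamine to remove asexual parasites. Stage IV–V gametocytes were then isolated on a discontinuous Percoll gradient. Gametocytes (1.0 × 10^5 per well) were incubated with compound for 72 h. Viability was measured by CellTiter-Glo luminescence.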

[3] = test system: P. falciparum (NF54) stage V gametocytes; assay: P. falciparum standard membrane feeding assay; type: cell-based, Plasmodium falciparum
[4] = test system: P. falciparum (NF54) liver stage; assay: In vitro P. falciparum liver-stage assay; type: cell-based, Plasmodium falciparum
[5] = test system: P. berghei (ANKA) liver stage; assay: In vitro P. berghei liver-stage assay; type: cell-based, Plasmodium berghei; details: P. berghei (ANKA), Liver stage
Method in brief: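 HepG2 cells (~17,500 per well, in duplicate) were cultured 18–24 h, then the medium was exchanged and compound added. After 1 h, 4,000 P. berghei ANKA GFP–luc sporozoites per well were added, freshly dissected from A. stephensi mosquitoes. Plates were spun 10 min at 1,000 r.p.m. and incubated 48 h at 37 °C. Parasite load was read by Bright-Glo luminescence.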

Solubility assay in PBS = type: physicochemical; details: PBS pH 7.4 with 1% DMSO
Method in brief: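 Compound was prepared at 100 µM in triplicate, both in 100% DMSO and in PBS pH 7.4 with 1% DMSO. Samples were shaken at 750 r.p.m. for 18 h at room temperature. Analysis was by UPLC–MS with single-ion detection. PBS response was fitted to a two-point calibration built from the DMSO samples.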

[6] = Metabolic stability assay, mouse liver microsomes; type: in vitro ADME
Method in brief: (§1)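 Liver microsomes (0.2 mg ml−1) were incubated with compound (0.5 and 5 µM) plus NADPH for 0, 10 and 90 min. Human microsomes or mouse CD-1 microsomes were used, as named in each line. Compound depletion was measured by LC–MS/MS and used to estimate Km, Vmax and half-life.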

[7] = Metabolic stability assay, human liver microsomes; type: in vitro ADME
Method in brief: as §1

HepG2 cell line = assay: Mammalian cell cytotoxicity assay; type: cell-based, human; details: read-out: HepG2 CC50; 72 h
Method in brief: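 HepG2, A549 or HEK293 cells were grown in DMEM with 10% FBS and 1% antibiotic–antimycotic and tested mycoplasma-free. Cells (1 × 10^6) were seeded one day before treatment. They were exposed to ascending compound doses for 72 h, and viability was read by CellTiter-Glo.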

hERG channel = hERG channel (Homo sapiens, UniProt Q12809); assay: hERG channel inhibition assay; type: cell-based; details: read-out: hERG IC50; IKr
Method in brief: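 hERG current was measured in hERG-expressing cell lines by automated patch clamp (QPatch-HTX).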

[8] = Mouse pharmacokinetics assay; type: in vivo; details: CD-1 mice
Method in brief: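 Female CD-1 mice received single intravenous and oral doses. Parameters were estimated by non-compartmental analysis.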

[9] = Pharmacokinetics in P. falciparum 3D7^HLH/BRD-infected NSG mice; type: in vivo, mouse; details: for AUC: huRBC NSG mice; for AUC0-inf / Cmax / MRT0-inf / Tmax / AUC0-t: infected NSG mice; for AUC0-t: t = 24 h
[10] = test system: P. falciparum 3D7^HLH/BRD blood-stage parasites; assay: In vivo P. falciparum blood-stage assay; set-up: species or system Plasmodium falciparum; details: huRBC NSG mice
[11] = test system: P. berghei (ANKA GFP-luc) sporozoites; assay: In vivo P. berghei causal prophylaxis assay; set-up: species or system Plasmodium berghei; details: CD-1 mice
[12] = test system: P. falciparum (NF54HT-GFP-luc) sporozoites; assay: In vivo P. falciparum liver-stage assay; set-up: species or system Plasmodium falciparum
[13] = test system: P. berghei (ANKA GFP-luc); assay: In vivo P. berghei transmission-stage assay; set-up: species or system Plasmodium berghei; details: for Compound remaining in the circulation (plasma concentration): P. berghei-infected CD-1 mice
[14] = test system: P. falciparum 3D7^HLH/BRD; assay: In vivo P. falciparum transmission-stage assay; set-up: species or system Plasmodium falciparum; details: huRBC NSG mice; single oral 12.5 mg kg^−1; 7 days after treatment
[15] = test system: Salmonella typhimurium strains TA100, TA1535, TA98, TA1537 and Escherichia coli strain WP2uvrA; assay: Ames test; details: in the presence or absence of S9 mix
P. falciparum Dd2 [16] = type: cell-based, Plasmodium falciparum; details: Dd2 cultures, inocula 10^5 to 10^9, 20 nM (EC90), 60 days
[17] = test system: major human cytochrome P450 (CYP) isoforms
[18] = IV (2.5) mg/kg, separate assay over 72 h

hERG channel, sequence (Q12809 whole entry): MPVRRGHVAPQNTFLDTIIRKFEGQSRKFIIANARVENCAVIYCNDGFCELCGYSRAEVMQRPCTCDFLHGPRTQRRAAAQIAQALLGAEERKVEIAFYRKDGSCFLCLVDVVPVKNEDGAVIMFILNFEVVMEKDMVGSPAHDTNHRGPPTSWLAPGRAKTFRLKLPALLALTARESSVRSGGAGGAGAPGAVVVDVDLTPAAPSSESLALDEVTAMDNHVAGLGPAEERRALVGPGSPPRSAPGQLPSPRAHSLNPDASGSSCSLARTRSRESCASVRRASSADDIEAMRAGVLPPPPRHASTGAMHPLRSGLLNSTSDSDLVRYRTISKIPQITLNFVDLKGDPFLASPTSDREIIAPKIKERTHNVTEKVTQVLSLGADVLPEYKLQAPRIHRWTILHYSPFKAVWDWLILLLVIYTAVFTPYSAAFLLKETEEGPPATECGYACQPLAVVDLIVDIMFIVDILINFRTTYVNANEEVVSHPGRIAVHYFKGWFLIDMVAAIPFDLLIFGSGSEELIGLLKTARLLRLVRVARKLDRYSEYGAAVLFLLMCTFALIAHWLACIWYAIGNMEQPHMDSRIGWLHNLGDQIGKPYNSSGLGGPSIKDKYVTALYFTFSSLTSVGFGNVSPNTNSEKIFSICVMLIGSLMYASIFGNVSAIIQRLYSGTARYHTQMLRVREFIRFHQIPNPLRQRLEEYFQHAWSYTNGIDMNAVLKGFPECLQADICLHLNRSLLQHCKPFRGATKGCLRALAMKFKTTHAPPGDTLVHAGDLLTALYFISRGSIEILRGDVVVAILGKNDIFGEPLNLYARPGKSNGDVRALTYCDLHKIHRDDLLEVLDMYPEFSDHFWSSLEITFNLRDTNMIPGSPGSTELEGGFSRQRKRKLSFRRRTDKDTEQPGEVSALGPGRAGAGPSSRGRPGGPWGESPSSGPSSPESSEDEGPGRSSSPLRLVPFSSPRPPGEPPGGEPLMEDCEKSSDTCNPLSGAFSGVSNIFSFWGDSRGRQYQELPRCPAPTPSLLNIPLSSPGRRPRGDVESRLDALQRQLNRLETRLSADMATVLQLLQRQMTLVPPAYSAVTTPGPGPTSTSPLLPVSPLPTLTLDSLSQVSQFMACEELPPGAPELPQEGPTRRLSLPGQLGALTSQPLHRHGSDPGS

COc1ccc(NC(=O)N2CCCCN3[C@H](CN(C)C)[C@H](c4ccc(C#Cc5ccccc5)cc4)[C@@H]3C2)cc1 [BRD7929]
pEC50 (P. falciparum Dd2 [1]; read-out: Pf, Dd2 EC50, blood stage): 8.05
pEC50 (P. falciparum Dd2 [1]; read-out: PfDd2 EC50, asexual blood-stage parasites (Dd2), SAR table): 8.05
EC90 (P. falciparum Dd2 [1]; strain Dd2): 20 nM
pEC50 [2]: 6.80
pEC50 ([3]; read-out: EC50, standard membrane-feeding assay, direct (D), single drug concentration (10 µM) immediately before blood feeding): > 5.00
pEC50 ([3]; read-out: EC50, standard membrane-feeding assay, indirect (ID), parasites treated 24 h before mosquito feeding): 6.57
pEC50 [4]: 6.47
pEC50 [5]: 6.79
PBS solubility (Solubility assay in PBS): 15 µM
Mouse Clint [6]: 21 µL/min/mg
Human Clint [7]: 31 µL/min/mg
CC50 (HepG2 cell line): 9000 nM
pIC50 (hERG channel): 5.68
AUC (estimated) ([8]; 25 mg kg^−1 single-dose cure, estimated from pharmacokinetic studies): 27.5 µM·h
CL ([8]; IV (2.5) mg/kg): 9.9 mL/min/kg
MRT0-inf ([8]; IV (2.5) mg/kg): 40.5 h
Vss ([8]; IV (2.5) mg/kg): 24 L/kg
AUC0-inf [8, 18]: 11.2 µM·h
CL [8, 18]: 7.1 mL/min/kg
MRT0-inf [8, 18]: 45 h
T1/2 [8, 18]: 32 h
Vss [8, 18]: 19 L/kg
AUC0-t ([8]; IV (2.5) mg/kg, separate assay, t = 72 h): 9 ^# µM*hr
AUC0-t ([8]; IV (2.5) mg/kg, t = 24 h): 3.5 ^¶ µM*hr
Cmax ([8]; PO (10) mg/kg): 540 nM
Tmax ([8]; PO (10) mg/kg): 8 h
F ([8]; PO (10) mg/kg, based on initial intravenous study at 24 h): 79.5 ^§ %
AUC0-t ([8]; PO (10) mg/kg, t = 24 h): 11 ^¶ µM*hr
AUC ([9]; 6.25 mg kg^−1 single oral dose): 15.7 µM·h
AUC ([9]; 12.5 mg kg^−1 single oral dose (single-dose cure)): 31.4 µM·h
AUC ([9]; 25 mg kg^−1 single oral dose): 62.8 µM·h
AUC ([9]; 50 mg kg^−1 single oral dose): 125.6 µM·h
AUC0-inf ([9]; PO (3) mg/kg): 7.2 µM·h
Cmax ([9]; PO (3) mg/kg): 210 nM
MRT0-inf ([9]; PO (3) mg/kg): 35.4 h
Tmax ([9]; PO (3) mg/kg): 12 h
AUC0-t ([9]; PO (3) mg/kg): 6.4 ^¶ µM*hr
AUC0-inf ([9]; PO (9) mg/kg): 22.6 µM·h
Cmax ([9]; PO (9) mg/kg): 600 nM
MRT0-inf ([9]; PO (9) mg/kg): 37.8 h
Tmax ([9]; PO (9) mg/kg): 12 h
AUC0-t ([9]; PO (9) mg/kg): 19.7 ^¶ µM*hr
Lowest single oral dose with no recrudescence ([10]; P. falciparum 3D7^HLH/BRD): 12.5 mg/kg
Rate of the loss of bioluminescence ([10]; single dose 6.25 mg kg^−1): slower
Change in parasite-associated bioluminescence ([10]; single dose 25 mg kg^−1 and 50 mg kg^−1): rapid decrease
Mice developing blood-stage parasitaemia within a 30-day period ([11]; single dose of 5 or 25 mg kg^−1): none
Lowest single oral dose with no recrudescence ([11]; P. berghei liver-stage model): 5 mg/kg
Ct value, P. falciparum UCE qRT-PCR ([12]; blood 7 days after inoculation, 40 amplification cycles): 40
Blood-stage marker (P. falciparum UCE transcript) by qRT-PCR ([12]; blood 7 days after inoculation, single 10 mg kg^−1 oral dose): no amplification of the marker was detected; also recorded: not detected
Liver-stage-associated bioluminescence signal ([12]; huHep FRG knockout mice, single 10 mg kg^−1 oral dose 1 day after inoculation): No increase in bioluminescence intensity level; also recorded: no increase in bioluminescence signals
Oocysts in mosquito midguts ([13]; CD-1 mice, single oral 5 or 20 mg kg^−1, 2 days before mosquito feeding): No oocysts were detected
Compound remaining in the circulation (plasma concentration) ([13]; oral 25 mg kg^−1, 1 day after treatment): 896.5 ng/mL
Compound remaining in the circulation (plasma concentration) ([13]; oral 25 mg kg^−1, 4 days after treatment): 170.5 ng/mL
Compound remaining in the circulation (plasma concentration) ([13]; oral 25 mg kg^−1, 10 days after treatment): 8.6 ng/mL
Transmission ([13]; oral 1.25 mg kg^−1 and 0.31 mg kg^−1, 2 days before feeding mosquitoes): reduced transmission activity
Transmission ([13]; oral 5 mg kg^−1, 2 days before feeding mosquitoes): complete blocking of transmission
Oocysts in mosquito midguts ([13]; oral 25 mg kg^−1, blood feeding 1, 4 or 10 days after treatment): No oocysts were found
Transcription of asexual marker SBP1 (qRT-PCR) [14]: decreased to undetectable levels
Transcription of mature gametocyte marker Pfs25 (qRT-PCR) [14]: decreased to undetectable levels
Mutagenicity (Ames test) [15]: non-mutagenic
Recrudescence / resistance under constant drug pressure (P. falciparum Dd2 [16]): No recrudescence
Inhibition of major human CYP isoforms [17]: no inhibition
